# Data: ChEMBL document CHEMBL3352485 (J Med Chem, 2014)
# Activity calls are given as the source filed them. The rule behind the calls is not given here. Where a SMILES comes first, the peptide text is derived from it. [ ]: non-standard residue; d: D form. Arg(Me) = CNC(=N)NCCC[C@H](N)C(=O)O; azaGly = NNC(=O)O
# Assays:
# KiSS-1 receptor [1] = target: T1, KiSS-1 receptor (Rattus norvegicus, UniProt Q924U1); experiment: Displacement of radioligand from rat KISS1R transfected in CHO cells; assay type: cell-based
# Rattus norvegicus [2] = experiment: Testosterone-suppressive activity in Crl:CD(SD) rat assessed as number of animal with plasma testosterone level below the limit of detection at 0.03 mol/hr, sc through osmotic pumps measured after 6 days by RIA; assay type: functional
# KiSS-1 receptor [3] = target: T2, KiSS-1 receptor (Homo sapiens, UniProt Q969F8); experiment: Agonist activity at human KISS1R transfected in CHO cells assessed as intracellular calcium flux after 24 hrs by functional FLIPR assay; assay type: cell-based
# In short: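 CHO cells stably expressing human KISS1R were seeded at 15 000 cells/mL, cultured 24 h, then loaded with fluo-3 for 1 h at 37 °C in HBSS/HEPES (pH 7.4) with probenecid and FBS. Cells were washed in HBSS with 2.5 mM probenecid. Peptides came from 1 mM DMSO stocks diluted in buffer containing probenecid, 0.2% BSA and 0.1% CHAPS. Fluorescence was recorded on FLIPR for 3 min; peak counts over 0–180 s gave agonist activity.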
# KiSS-1 receptor [4] = target: T1, KiSS-1 receptor; experiment: Agonist activity at rat KISS1R transfected in CHO cells assessed as intracellular calcium flux after 24 hrs by functional FLIPR assay; assay type: cell-based
# Rattus norvegicus [5] = experiment: Testosterone-suppressive activity in Crl:CD(SD) rat assessed as number of animal with plasma testosterone level below the limit of detection at 0.1 nmol/hr, sc through osmotic pumps measured after 6 days by RIA; assay type: functional
# In short: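 Peptide was dissolved in distilled water or 50% DMSO as 0.1–2 mM pump solutions and delivered by ALZET osmotic pumps implanted subcutaneously in the back of 9-week-old male Crl:CD(SD) rats (n = 5) under ether. Controls received distilled-water pumps. After 6 days, rats were decapitated and plasma was recovered with aprotinin/EDTA. Testosterone was measured by RIA, and the number of rats below the detection limit (0.04 ng/mL) was counted.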
# Rattus norvegicus [6] = experiment: Testosterone-suppressive activity in Crl:CD(SD) rat assessed as number of animal with plasma testosterone level below the limit of detection at 0.05 mol/hr, sc through osmotic pumps measured after 6 days by RIA; assay type: functional
# [7] = Bioavailability in Sprague-Dawley rat at 1 mg/kg, sc after 24 hrs by LC-MS/MS analysis; assay type: ADME, organism-based; conditions: in vivo
# In short: (§1)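 Single subcutaneous dose of 1 mg/kg in male Crl:CD(SD) rats, n = 3 per group. Blood was sampled from 5 min to 24 h (5, 10, 15, 30 min; 1, 2, 4, 8, 24 h). Plasma was deproteinized with formic acid/methanol and acetonitrile, and peptide levels were measured by LC-MS. Noncompartmental analysis per animal gave Cmax, Tmax, AUC0-24h, MRT and BA; values are mean ± SD (n = 3).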
# [8] = Tmax in Sprague-Dawley rat at 1 mg/kg, sc after 24 hrs by LC-MS/MS analysis; assay type: ADME, organism-based; design: dose 1 mg/kg, route subcutaneous; conditions: in vivo; in short: as §1
# Canis familiaris = species on record: Canis familiaris; experiment: Toxicity in dog; assay type: organism-based, Canis lupus familiaris; conditions: in vivo
# [9] = AUC (0 to 24 hrs) in Sprague-Dawley rat at 1 mg/kg, iv after 24 hrs by LC-MS/MS analysis; assay type: ADME, organism-based; design: time < 24 hr, dose 1 mg/kg, route intravenous; conditions: plasma
# In short: (§2)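 Male Crl:CD(SD) rats (3 per group) got a single intravenous dose of 1 mg/kg. Blood was drawn at 5, 10, 15 and 30 min and at 1, 2, 4, 8 and 24 h. Plasma proteins were removed with 0.2% formic acid/methanol and acetonitrile, and the supernatant was treated with 0.4% formic acid. Peptide was quantified by LC-MS. Noncompartmental parameters were derived per rat, reported as mean ± SD (n = 3).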
# Rattus norvegicus [10] = species on record: Rattus norvegicus; experiment: Toxicity in rat; assay type: organism-based; conditions: in vivo
# Rattus norvegicus [11] = experiment: Testosterone-suppressive activity in Crl:CD(SD) rat assessed as number of animal with plasma testosterone level below the limit of detection […], sc through osmotic pumps measured after 6 days by RIA; assay type: functional
# Rattus norvegicus [12] = experiment: Stimulation of testosterone release in Crl:CD(SD) rat assessed as testosterone AUC (0 to 4 hrs) at 0.01 to 1 nmol/kg, sc single dose; assay type: functional, organism-based
# [13] = AUC (0 to 24 hrs) in Sprague-Dawley rat at 1 mg/kg, sc after 24 hrs by LC-MS/MS analysis; assay type: ADME, organism-based; design: time < 24 hr, dose 1 mg/kg, route subcutaneous; conditions: plasma; in short: as §1
# [14] = C5min in Sprague-Dawley rat at 1 mg/kg, iv after 5 mins by LC-MS/MS analysis; conditions: in vivo, read-out: Cmin
# [15] = Volume of distribution at steady state in Sprague-Dawley rat at 1 mg/kg, iv after 24 hrs by LC-MS/MS analysis; assay type: ADME, organism-based; design: dose 1 mg/kg, route intravenous; conditions: in vivo, read-out: Vdss; in short: as §2
# [16] = Total clearance in Sprague-Dawley rat at 1 mg/kg, iv after 24 hrs by LC-MS/MS analysis; assay type: ADME, organism-based; design: dose 1 mg/kg, route intravenous; conditions: in vivo; in short: as §2
# Rattus norvegicus [17] = experiment: Stimulation of LH release in Crl:CD(SD) rat assessed as LH AUC (0 to 4 hrs) at 0.01 to 1 nmol/kg, sc single dose relative to metastin; assay type: functional
# [18] = Stability of the compound in aqueous solution assessed as residual ratio at pH 7 up to 2 weeks by HPLC analysis relative to initial level; assay type: physicochemical
# In short: (§3)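 Peptides in aqueous solution at pH 1.2 (JP1, containing 10% acetonitrile), 3, 5 or 7 were kept in the dark at 37 °C for up to 2 weeks. Peptide remaining was quantified from HPLC peak area, with detection at 230–280 nm. The residual ratio (stability index) was expressed relative to the time-0 amount, taken as 100%.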
# [19] = Mean residence time in Sprague-Dawley rat at 1 mg/kg, sc after 24 hrs by LC-MS/MS analysis; assay type: ADME, organism-based; design: dose 1 mg/kg, route subcutaneous; conditions: in vivo; in short: as §1
# [20] = Stability of the compound in aqueous solution (JP1) assessed as residual ratio at pH 1.2 up to 1 week by HPLC analysis relative to initial level; assay type: physicochemical; in short: as §3
# KiSS-1 receptor [21] = target: T2, KiSS-1 receptor; experiment: Displacement of radioligand from human KISS1R transfected in CHO cells; assay type: cell-based
# In short: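 Binding used membrane fractions prepared from CHO cells expressing recombinant human KISS1R.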
# [22] = Stability of the compound in aqueous solution assessed as residual ratio at pH 5 up to 2 weeks by HPLC analysis relative to initial level; assay type: physicochemical; in short: as §3
# [23] = Mean residence time in Sprague-Dawley rat at 1 mg/kg, iv after 24 hrs by LC-MS/MS analysis; assay type: ADME, organism-based; design: dose 1 mg/kg, route intravenous; conditions: in vivo; in short: as §2
# [24] = Stability of the compound in aqueous solution assessed as residual ratio at pH 7 up to 1 week by HPLC analysis relative to initial level; assay type: physicochemical; in short: as §3
# Rattus norvegicus [25] = experiment: Testosterone-suppressive activity in Crl:CD(SD) rat assessed as plasma testosterone level below the limit of detection at 10 to 100 pmol/hr, sc continuous administration through osmotic pumps measured up to 1 week by RIA; assay type: functional, organism-based
# In short: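 Peptide in 50% DMSO was diluted in distilled water to 10, 30 or 100 μM pump solutions, giving 10–100 pmol/h by subcutaneous ALZET osmotic pump in male Crl:CD(SD) rats (n = 5). Vehicle served as control. Plasma testosterone was measured by RIA after 1 or 4 weeks, with values below 0.04 ng/mL set to 0.04. Results are mean ± SD of five rats, tested by one-tailed Shirley–Williams test versus vehicle.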
# [26] = Cmax in Sprague-Dawley rat at 1 mg/kg, sc after 24 hrs by LC-MS/MS analysis; assay type: ADME, organism-based; design: dose 1 mg/kg, route subcutaneous; conditions: in vivo; in short: as §1
# [27] = Stability of the compound in aqueous solution assessed as residual ratio at pH 3 up to 1 week by HPLC analysis relative to initial level; assay type: physicochemical; in short: as §3
# [28] = Stability of the compound in aqueous solution assessed as residual ratio at pH 3 up to 2 weeks by HPLC analysis relative to initial level; assay type: physicochemical; in short: as §3
# [29] = Stability of the compound in aqueous solution assessed as residual ratio at pH 5 up to 1 week by HPLC analysis relative to initial level; assay type: physicochemical; in short: as §3
# [30] = Stability of the compound in aqueous solution (JP1) assessed as residual ratio at pH 1.2 up to 2 weeks by HPLC analysis relative to initial level; assay type: physicochemical; in short: as §3
# T2 sequence (Q969F8 whole entry): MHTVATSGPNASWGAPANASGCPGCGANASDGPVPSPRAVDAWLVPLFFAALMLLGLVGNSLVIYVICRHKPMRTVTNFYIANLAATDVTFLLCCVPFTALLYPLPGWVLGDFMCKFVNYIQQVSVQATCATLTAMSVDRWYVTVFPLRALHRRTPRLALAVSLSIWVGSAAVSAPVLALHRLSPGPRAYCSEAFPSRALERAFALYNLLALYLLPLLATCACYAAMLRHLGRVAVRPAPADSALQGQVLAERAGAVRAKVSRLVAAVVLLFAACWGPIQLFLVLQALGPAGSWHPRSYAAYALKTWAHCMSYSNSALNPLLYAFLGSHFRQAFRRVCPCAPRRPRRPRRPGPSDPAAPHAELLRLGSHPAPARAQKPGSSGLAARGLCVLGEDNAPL
# T1 sequence (Q924U1 whole entry): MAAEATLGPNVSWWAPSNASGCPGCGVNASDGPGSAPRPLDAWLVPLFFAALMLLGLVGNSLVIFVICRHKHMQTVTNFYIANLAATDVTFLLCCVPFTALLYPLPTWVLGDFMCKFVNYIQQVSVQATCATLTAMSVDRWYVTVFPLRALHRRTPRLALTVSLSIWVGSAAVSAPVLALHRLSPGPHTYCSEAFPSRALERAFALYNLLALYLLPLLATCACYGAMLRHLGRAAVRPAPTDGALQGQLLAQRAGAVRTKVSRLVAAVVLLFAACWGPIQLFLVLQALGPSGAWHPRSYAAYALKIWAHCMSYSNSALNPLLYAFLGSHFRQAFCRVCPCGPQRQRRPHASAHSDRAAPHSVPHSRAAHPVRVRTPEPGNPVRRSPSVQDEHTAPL
structure (smiles),measurement,setting,value
CCCC(=O)N[C@H](Cc1ccc(O)cc1)C(=O)N[C@H](Cc1c[nH]c2ccccc12)C(=O)N[C@@H](CC(N)=O)C(=O)N[C@H](C(=O)N[C@@H](Cc1ccccc1)C(=O)NNC(=O)N[C@@H](CC(C)C)C(=O)N[C@@H](CCCNC(=N)NC)C(=O)N[C@@H](Cc1c[nH]c2ccccc12)C(N)=O)[C@@H](C)O,Ki,KiSS-1 receptor [1],0.11 nM
same,Activity,Rattus norvegicus [2],0%
same,EC50,KiSS-1 receptor [3],0.8 nM
same,EC50,KiSS-1 receptor [4],3.7 nM
same,Activity,Rattus norvegicus [5],3 rats (n = 5)
CNC(=N)NCCC[C@H](NC(=O)[C@H](CC(C)C)NC(=O)NNC(=O)[C@H](Cc1ccccc1)NC(=O)[C@@H](NC(=O)[C@H](CC(N)=O)NC(=O)[C@@H](Cc1c[nH]c2ccccc12)NC(=O)[C@@H](Cc1ccc(O)cc1)NC(C)=O)[C@@H](C)O)C(=O)N[C@@H](Cc1c[nH]c2ccccc12)C(N)=O (Ac-[dY][dW]NTF[azaGly]L[Arg(Me)]W-NH2),Activity,Rattus norvegicus [6],5%
same,bioavailability,[7],9.4%
same,Ki,KiSS-1 receptor [1],0.069 nM
same,Activity,Rattus norvegicus [2],4%
same,Tmax,[8],11.4 min
same,Activity,Canis familiaris,Non-toxic
same,EC50,KiSS-1 receptor [3],0.33 nM
same,AUC(0-t) at 24 h,[9],1220 ng·h/mL
same,Activity,Rattus norvegicus [10],Non-toxic
same,Activity,Rattus norvegicus [11],0 animals
same,Activity,Rattus norvegicus [12],Active
same,AUC(0-t) at 24 h,[13],115 ng·h/mL
same,concentration at 5 min,[14],2510 ng/mL
same,Vd,[15],0.562 L/kg
same,clearance,[16],13.7 mL/min/kg
same,fold change (FC),Rattus norvegicus [17],100
same,remaining at 336 h,[18],66.4%
same,MRT,[19],51.6 min
same,remaining at 168 h,[20],55.6%
same,Ki,KiSS-1 receptor [21],0.036 nM
same,remaining at 336 h,[22],93.6%
same,MRT,[23],41.4 min
same,EC50,KiSS-1 receptor [4],1.3 nM
same,remaining at 168 h,[24],79.7%
same,inhibition,Rattus norvegicus [25],Active
same,Cmax,[26],100 ng/mL
same,remaining at 168 h,[27],97.7%
same,remaining at 336 h,[28],95.6%
same,remaining at 168 h,[29],95.9%
same,remaining at 336 h,[30],28.8%
CNC(=N)NCCC[C@H](NC(=O)[C@H](CC(C)C)NC(=O)NNC(=O)[C@H](Cc1ccccc1)NC(=O)[C@@H](NC(=O)[C@H](CC(N)=O)NC(=O)[C@@H](Cc1c[nH]c2ccccc12)NC(=O)[C@@H](Cc1ccc(O)cc1)NC(C)=O)[C@@H](C)O)C(=O)N[C@@H](Cc1ccccc1)C(N)=O,Activity,Rattus norvegicus [6],5%
same,bioavailability,[7],28.9%
same,Ki,KiSS-1 receptor [1],0.087 nM
same,Activity,Rattus norvegicus [2],4%
same,Tmax,[8],25.2 min
same,EC50,KiSS-1 receptor [3],0.94 nM
same,AUC(0-t) at 24 h,[9],497 ng·h/mL
same,Activity,Rattus norvegicus [11],0 animals
same,AUC(0-t) at 24 h,[13],144 ng·h/mL
same,concentration at 5 min,[14],1450 ng/mL
same,Vd,[15],0.896 L/kg
same,clearance,[16],34.5 mL/min/kg
same,remaining at 336 h,[18],67.6%
same,MRT,[19],52.8 min
same,remaining at 168 h,[20],50.6%
same,Ki,KiSS-1 receptor [21],0.038 nM
same,remaining at 336 h,[22],96.3%
same,MRT,[23],26.4 min
same,EC50,KiSS-1 receptor [4],3.9 nM
same,remaining at 168 h,[24],84.5%
same,inhibition,Rattus norvegicus [25],Active
same,Cmax,[26],114 ng/mL
same,remaining at 168 h,[27],97.5%
same,remaining at 336 h,[28],95%
same,remaining at 168 h,[29],98.1%
same,remaining at 336 h,[30],22.3%
